ChEMBL document CHEMBL5696442, “Discovery of type II inhibitors of TGFβ-activated kinase 1 (TAK1) and mitogen-activated protein kinase kinase kinase kinase 2 (MAP4K2)” (J Med Chem, 2015)
Calls of active or inactive are those of the source. No cut-off for these calls is given here.

How the values were obtained:
[1] = molecular target: T1, Phosphatidylinositol 5-phosphate 4-kinase type-2 gamma (Homo sapiens) (UniProt Q8TBX8); test: Inhibition of PIP4K2C ATP labeling site harbouring VKELPTLK in human A-375 cells at 5 uM by KiNativ Profiling analysis relative to control; assay type: cell-based
T1 sequence (whole entry): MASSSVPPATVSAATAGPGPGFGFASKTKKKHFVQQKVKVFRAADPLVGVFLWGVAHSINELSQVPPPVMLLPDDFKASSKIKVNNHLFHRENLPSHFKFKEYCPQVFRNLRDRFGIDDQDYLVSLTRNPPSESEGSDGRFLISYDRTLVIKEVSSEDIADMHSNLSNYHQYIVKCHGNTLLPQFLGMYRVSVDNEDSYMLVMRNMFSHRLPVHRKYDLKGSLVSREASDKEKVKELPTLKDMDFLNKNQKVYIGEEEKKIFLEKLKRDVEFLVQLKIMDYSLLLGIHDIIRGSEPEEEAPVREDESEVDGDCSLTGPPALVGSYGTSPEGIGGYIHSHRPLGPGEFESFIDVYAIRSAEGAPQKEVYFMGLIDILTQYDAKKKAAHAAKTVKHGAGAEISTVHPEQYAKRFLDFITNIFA

[2] = molecular target: Receptor-interacting serine/threonine-protein kinase 2 (Homo sapiens) (UniProt O43353); test: Inhibition of RIPK2 (unknown origin) at 1 uM by Ambit Kinomescan binding assay relative to control
[3] = molecular target: Microtubule-associated serine/threonine-protein kinase 4 (Homo sapiens) (UniProt O15021); test: Inhibition of MAST4 Lys2 labeling site in human A-375 cells at 5 uM by KiNativ Profiling analysis relative to control; assay type: cell-based
Method in brief: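 Live A375 melanoma cells were treated with compound at 5 or 0.5 μM, then lysed. Lysates were labeled with a lysine-reactive ATP or ADP-biotin probe. Read-out was the compound's protection of kinase labeling sites from probe labeling (KiNativ).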

[4] = molecular target: Cyclin-dependent kinase 11B (Homo sapiens) (UniProt P21127); test: Inhibition of CDC2L1 (unknown origin) at 1 uM by Ambit Kinomescan binding assay relative to control
[5] = molecular target: Vascular endothelial growth factor receptor 2 (Homo sapiens) (UniProt P35968); test: Inhibition of VEGFR2 (unknown origin) at 1 uM by Ambit Kinomescan binding assay relative to control
[6] = molecular target: Tyrosine-protein kinase ABL (Homo sapiens) (UniProt P00519+P42684); test: Inhibition of ABL1/2 K1 labeling site in human Huh-7 cells at 10 uM by KiNativ Profiling analysis relative to control; assay type: cell-based
[7] = molecular target: Dual specificity mitogen-activated protein kinase kinase 2 (Homo sapiens) (UniProt P36507); test: Inhibition of MAP2K2 Lys2 labeling site in human A-375 cells at 5 uM by KiNativ Profiling analysis relative to control; assay type: cell-based
[8] = molecular target: T2, Myotonin-protein kinase (Homo sapiens) (UniProt Q09013); test: Inhibition of DMPK1 K2 labeling site in human Huh-7 cells at 10 uM by KiNativ Profiling analysis relative to control; assay type: cell-based
T2 sequence (whole entry): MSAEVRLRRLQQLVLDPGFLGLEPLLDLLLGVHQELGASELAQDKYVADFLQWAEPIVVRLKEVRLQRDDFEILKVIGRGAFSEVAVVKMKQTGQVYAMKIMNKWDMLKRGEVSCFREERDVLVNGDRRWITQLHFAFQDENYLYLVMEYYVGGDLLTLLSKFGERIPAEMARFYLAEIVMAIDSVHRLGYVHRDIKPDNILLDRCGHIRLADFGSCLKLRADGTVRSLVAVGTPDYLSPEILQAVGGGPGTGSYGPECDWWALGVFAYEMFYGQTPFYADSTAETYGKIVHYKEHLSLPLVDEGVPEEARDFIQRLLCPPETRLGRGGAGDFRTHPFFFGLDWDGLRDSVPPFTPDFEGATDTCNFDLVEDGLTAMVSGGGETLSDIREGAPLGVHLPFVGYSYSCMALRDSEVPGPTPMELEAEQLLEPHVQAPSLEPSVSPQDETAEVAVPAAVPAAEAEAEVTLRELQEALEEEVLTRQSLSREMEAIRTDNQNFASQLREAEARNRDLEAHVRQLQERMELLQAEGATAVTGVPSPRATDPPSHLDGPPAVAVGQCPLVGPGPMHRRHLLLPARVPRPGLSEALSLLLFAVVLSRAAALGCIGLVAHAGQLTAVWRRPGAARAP

[9] = molecular target: Receptor tyrosine-protein kinase erbB-2 (Homo sapiens) (UniProt P04626); test: Inhibition of ERBB2 (unknown origin) at 10 uM by Ambit Kinomescan binding assay
[10] = molecular target: Serine/threonine-protein kinase 24 (Homo sapiens) (UniProt Q9Y6E0); test: Inhibition of MST3 Lys2 labeling site harbouring IHRDIKAANVLLSEHGEVK in human Huh-7 cell lysate at 1 uM by KiNativ Profiling analysis relative to control; assay type: subcellular
[11] = molecular target: Serine/threonine-protein kinase 26 (Homo sapiens) (UniProt Q9P289); test: Inhibition of MST4 Lys1 labeling site in human Huh-7 cells at 1 uM by KiNativ Profiling analysis relative to control; assay type: cell-based
[12] = molecular target: T3, Serine/threonine-protein kinase TAO3 (Homo sapiens) (UniProt Q9H2K8); test: Inhibition of TAO3 Lys2 labeling site in human Huh-7 cells at 1 uM by KiNativ Profiling analysis relative to control; assay type: cell-based
T3 sequence (whole entry): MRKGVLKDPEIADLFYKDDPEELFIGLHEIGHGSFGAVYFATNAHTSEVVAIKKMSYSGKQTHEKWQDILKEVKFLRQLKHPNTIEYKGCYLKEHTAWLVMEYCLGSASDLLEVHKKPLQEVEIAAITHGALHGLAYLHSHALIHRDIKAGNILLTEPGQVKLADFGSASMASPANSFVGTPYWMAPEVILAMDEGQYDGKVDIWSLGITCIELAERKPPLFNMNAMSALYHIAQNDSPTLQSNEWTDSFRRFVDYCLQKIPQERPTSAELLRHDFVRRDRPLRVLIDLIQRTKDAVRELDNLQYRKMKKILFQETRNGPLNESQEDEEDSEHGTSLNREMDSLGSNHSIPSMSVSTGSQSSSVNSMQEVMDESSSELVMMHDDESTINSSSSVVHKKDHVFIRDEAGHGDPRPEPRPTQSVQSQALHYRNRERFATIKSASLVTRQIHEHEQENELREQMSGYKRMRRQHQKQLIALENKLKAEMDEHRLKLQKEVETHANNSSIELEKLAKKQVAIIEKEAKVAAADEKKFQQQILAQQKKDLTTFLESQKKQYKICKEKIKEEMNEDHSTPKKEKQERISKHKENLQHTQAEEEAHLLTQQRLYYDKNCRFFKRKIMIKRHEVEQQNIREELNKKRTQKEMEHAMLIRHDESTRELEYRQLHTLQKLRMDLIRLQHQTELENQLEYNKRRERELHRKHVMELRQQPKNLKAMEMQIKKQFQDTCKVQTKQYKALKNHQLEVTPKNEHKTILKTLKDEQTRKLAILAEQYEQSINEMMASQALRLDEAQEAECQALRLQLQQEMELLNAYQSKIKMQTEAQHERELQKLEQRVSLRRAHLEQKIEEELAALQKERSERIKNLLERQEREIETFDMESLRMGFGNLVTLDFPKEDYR

Serine/threonine-protein kinase 26 (Homo sapiens), sequence (Q9P289 2-416 limits assumed): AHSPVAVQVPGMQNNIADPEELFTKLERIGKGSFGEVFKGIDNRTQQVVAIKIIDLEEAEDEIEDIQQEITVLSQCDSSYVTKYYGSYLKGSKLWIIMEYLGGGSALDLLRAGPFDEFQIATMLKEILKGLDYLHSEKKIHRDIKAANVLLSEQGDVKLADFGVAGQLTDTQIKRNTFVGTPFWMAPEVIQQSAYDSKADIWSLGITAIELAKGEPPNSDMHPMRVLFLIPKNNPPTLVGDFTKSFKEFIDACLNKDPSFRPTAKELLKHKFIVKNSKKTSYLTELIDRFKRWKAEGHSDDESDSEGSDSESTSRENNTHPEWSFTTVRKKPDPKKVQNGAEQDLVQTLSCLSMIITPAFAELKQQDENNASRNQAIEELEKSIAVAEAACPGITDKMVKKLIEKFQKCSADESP
Serine/threonine-protein kinase 24 (Homo sapiens), sequence (Q9Y6E0 whole entry, looked up): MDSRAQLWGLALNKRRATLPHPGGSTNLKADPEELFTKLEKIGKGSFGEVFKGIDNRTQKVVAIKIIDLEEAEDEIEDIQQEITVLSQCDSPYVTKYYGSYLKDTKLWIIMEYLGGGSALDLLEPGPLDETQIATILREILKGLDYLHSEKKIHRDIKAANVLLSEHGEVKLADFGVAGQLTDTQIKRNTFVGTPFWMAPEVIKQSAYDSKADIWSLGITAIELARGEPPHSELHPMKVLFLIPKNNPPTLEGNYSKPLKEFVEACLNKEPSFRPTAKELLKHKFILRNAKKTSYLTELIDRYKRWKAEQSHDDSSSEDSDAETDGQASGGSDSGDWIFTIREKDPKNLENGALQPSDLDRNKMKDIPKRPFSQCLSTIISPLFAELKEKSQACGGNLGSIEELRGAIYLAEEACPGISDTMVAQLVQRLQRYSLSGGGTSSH
Receptor-interacting serine/threonine-protein kinase 2 (Homo sapiens), sequence (O43353 whole entry): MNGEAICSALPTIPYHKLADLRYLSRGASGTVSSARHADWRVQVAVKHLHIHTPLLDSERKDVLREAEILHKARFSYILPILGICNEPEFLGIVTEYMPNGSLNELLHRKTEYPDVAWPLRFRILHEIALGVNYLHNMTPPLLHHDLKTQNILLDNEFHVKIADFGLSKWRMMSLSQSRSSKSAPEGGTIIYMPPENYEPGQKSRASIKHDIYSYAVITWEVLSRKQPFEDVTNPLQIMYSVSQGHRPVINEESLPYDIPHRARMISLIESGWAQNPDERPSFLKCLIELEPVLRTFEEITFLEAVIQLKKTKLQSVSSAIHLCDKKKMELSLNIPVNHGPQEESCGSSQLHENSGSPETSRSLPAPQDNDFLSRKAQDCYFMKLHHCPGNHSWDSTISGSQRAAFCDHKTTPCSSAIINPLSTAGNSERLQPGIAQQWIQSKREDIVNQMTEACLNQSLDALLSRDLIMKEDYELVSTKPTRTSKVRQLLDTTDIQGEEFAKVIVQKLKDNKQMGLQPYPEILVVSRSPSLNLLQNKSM
Tyrosine-protein kinase ABL (Homo sapiens), sequence (P00519 whole entry, looked up): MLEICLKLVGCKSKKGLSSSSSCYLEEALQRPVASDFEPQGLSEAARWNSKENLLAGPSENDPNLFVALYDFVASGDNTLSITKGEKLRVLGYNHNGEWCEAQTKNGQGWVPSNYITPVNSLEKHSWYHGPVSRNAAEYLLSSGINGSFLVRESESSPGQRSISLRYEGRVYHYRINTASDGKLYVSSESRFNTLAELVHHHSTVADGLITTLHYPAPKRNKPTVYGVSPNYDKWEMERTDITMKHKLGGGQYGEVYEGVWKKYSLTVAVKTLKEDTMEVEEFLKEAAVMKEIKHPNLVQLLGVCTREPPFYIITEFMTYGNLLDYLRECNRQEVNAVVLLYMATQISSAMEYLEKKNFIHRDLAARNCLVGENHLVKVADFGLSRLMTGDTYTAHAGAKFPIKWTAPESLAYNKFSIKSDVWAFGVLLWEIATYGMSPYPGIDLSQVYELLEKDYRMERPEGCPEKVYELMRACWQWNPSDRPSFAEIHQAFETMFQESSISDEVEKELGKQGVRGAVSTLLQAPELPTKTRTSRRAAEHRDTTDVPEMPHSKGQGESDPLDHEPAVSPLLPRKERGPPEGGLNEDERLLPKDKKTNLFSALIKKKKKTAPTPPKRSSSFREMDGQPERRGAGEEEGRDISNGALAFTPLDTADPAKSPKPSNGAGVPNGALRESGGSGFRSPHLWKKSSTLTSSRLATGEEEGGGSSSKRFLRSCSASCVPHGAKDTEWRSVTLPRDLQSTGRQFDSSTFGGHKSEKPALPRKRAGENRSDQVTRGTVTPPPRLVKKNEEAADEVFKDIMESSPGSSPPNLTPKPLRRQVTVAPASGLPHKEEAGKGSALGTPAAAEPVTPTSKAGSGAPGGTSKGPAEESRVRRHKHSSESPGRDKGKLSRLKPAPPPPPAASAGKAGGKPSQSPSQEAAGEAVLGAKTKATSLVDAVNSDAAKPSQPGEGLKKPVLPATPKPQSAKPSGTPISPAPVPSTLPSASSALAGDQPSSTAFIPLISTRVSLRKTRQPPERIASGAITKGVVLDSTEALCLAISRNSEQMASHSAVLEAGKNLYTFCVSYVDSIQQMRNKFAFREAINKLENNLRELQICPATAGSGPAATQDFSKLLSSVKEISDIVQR
Tyrosine-protein kinase ABL (Homo sapiens), sequence (P42684 whole entry, looked up): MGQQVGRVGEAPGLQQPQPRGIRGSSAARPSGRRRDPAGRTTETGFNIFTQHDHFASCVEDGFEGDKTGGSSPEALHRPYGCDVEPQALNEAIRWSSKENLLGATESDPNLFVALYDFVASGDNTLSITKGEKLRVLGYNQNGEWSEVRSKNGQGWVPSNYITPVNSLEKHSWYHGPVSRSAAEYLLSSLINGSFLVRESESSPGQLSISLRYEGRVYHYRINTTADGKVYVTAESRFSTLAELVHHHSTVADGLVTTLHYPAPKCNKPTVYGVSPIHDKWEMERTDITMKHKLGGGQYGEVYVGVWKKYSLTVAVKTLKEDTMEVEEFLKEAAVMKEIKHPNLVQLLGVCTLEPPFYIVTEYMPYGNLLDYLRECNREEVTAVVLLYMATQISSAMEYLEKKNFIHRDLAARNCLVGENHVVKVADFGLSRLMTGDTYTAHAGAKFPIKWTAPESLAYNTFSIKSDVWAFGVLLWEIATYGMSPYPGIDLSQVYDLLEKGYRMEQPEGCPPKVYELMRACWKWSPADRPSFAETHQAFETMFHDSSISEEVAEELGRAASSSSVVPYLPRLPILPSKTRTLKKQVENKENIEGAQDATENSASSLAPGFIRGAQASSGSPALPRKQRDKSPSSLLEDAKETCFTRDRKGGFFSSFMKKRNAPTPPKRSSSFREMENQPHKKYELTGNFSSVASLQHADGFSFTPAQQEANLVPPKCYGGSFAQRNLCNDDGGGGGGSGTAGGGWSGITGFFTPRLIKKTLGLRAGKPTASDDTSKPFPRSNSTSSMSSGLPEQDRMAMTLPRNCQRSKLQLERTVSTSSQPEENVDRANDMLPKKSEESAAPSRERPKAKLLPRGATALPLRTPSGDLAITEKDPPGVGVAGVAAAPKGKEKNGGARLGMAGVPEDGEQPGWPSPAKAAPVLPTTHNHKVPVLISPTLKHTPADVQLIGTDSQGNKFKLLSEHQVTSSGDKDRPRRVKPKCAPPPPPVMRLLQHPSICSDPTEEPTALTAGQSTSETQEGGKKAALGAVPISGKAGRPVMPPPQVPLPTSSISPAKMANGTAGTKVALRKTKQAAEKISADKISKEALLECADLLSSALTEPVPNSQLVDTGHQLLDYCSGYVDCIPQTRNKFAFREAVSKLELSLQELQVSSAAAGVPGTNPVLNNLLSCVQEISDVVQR
Vascular endothelial growth factor receptor 2 (Homo sapiens), sequence (P35968 whole entry): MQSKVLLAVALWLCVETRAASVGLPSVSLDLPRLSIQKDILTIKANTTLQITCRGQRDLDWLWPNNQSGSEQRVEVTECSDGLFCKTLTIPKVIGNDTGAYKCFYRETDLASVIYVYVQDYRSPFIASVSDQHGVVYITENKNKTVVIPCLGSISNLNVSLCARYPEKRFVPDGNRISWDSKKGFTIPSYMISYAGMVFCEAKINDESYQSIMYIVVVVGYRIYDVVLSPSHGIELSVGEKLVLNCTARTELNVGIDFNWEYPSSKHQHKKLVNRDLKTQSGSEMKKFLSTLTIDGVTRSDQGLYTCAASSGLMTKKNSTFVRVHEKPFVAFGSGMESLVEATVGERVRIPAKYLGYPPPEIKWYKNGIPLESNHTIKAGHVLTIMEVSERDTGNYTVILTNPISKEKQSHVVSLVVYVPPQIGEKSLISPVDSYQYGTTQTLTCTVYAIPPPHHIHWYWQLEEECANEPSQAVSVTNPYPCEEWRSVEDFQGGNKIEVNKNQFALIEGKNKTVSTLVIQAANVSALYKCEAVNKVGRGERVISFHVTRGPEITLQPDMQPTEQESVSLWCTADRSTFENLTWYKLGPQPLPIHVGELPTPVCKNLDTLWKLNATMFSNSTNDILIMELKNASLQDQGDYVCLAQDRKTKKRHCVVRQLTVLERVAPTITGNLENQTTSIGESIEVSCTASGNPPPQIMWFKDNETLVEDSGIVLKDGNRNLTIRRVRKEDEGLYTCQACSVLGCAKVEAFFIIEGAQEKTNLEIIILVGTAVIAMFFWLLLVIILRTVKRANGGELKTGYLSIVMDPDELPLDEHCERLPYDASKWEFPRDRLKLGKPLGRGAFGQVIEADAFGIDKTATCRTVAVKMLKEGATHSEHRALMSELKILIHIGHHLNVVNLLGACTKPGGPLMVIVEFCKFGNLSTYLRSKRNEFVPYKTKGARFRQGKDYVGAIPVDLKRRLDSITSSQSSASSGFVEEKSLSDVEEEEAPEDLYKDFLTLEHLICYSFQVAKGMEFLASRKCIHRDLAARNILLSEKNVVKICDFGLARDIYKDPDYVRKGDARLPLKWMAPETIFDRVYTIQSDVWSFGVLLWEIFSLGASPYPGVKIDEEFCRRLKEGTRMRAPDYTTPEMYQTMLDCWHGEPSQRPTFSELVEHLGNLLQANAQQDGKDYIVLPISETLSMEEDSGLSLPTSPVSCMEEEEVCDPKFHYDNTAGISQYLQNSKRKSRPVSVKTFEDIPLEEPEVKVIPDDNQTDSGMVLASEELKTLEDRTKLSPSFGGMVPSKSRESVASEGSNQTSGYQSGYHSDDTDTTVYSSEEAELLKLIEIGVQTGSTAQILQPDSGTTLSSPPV

## CCN1CCN(Cc2ccc(NC(=O)c3ccc(C)c(/C=C/c4cnc5[nH]ccc5c4OC)c3)cc2C(F)(F)F)CC1
[1]
  inhibition: -6%
[2]
  inhibition: 4.5%
[3]
  inhibition: -8.4%
[4]
  inhibition: 61%
[5]
  inhibition: 14%

## CCN1CCN(Cc2ccc(NC(=O)c3ccc(C)c(Oc4ccnc5[nH]ccc45)c3)cc2C(F)(F)F)CC1
[6]
  inhibition: 96%
[7]
  inhibition: -10%
[8]
  inhibition: 2.8%
[9]
  inhibition: inactive

## CNc1cc(Oc2cc(C(=O)Nc3cc(N4CCN(C)CC4)cc(C(F)(F)F)c3)ccc2C)ncn1
[10]
  inhibition: 15.9%
[11]
  inhibition: 41.9%
[12]
  inhibition: 0.4%
